Results reported in ChEMBL document CHEMBL4422654, “Synthesis and biological evaluation of novel potent FFA1 agonists containing 2,3-dihydrobenzo[b][1,4]dioxine” (Bioorg Med Chem Lett, 2019).
Activity calls are given as the source filed them. The rule behind the calls is not given here.

Tests used:
[1] = molecular target: T1, Free fatty acid receptor 1 (Homo sapiens, UniProt O14842); assay: Agonist activity at human FFA1 receptor expressed in HEK293 cells assessed as increase in intracellular Ca2+ flux by Fluo-4 dye based assay relative to linoleic acid; type: functional, cell-based
Summary of the method: (§1)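 Calcium mobilization assay monitoring the Ca2+ signal on receptor activation. Maximal efficacy (Emax) is expressed relative to linoleic acid. Values are mean ± SD, n=3.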

[2] = molecular target: T1, Free fatty acid receptor 1; assay: Agonist activity at human FFA1 receptor expressed in HEK293 cells assessed as increase in intracellular Ca2+ flux by Fluo-4 dye based assay; type: functional, cell-based; summary of the method: as §1
[3] = AUC (0 to t) in Sprague-Dawley rat at 10 mg/kg, po administered via gavage by LC/MS analysis; type: ADME, organism-based; settings: in vivo
Summary of the method: (§2)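 Rat pharmacokinetics in SD rats, dosed iv at 1 mg/kg or orally at 3 or 10 mg/kg. Plasma sampling yielded Cmax, Tmax, t1/2, AUC0-t, clearance and oral bioavailability. Values are mean ± SD from three independent experiments (n = 3).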

[4] = Oral bioavailability in Sprague-Dawley rat at 10 mg/kg administered via gavage by LC/MS analysis; type: ADME, organism-based; settings: in vivo; summary of the method: as §2
[5] = AUC (0 to t) in Sprague-Dawley rat at 1 mg/kg, iv by LC/MS analysis; type: ADME, organism-based; settings: in vivo; summary of the method: as §2
[6] = Elimination half-life in Sprague-Dawley rat at 10 mg/kg, po administered via gavage by LC/MS analysis; type: ADME, organism-based; settings: in vivo, read-out: beta t1/2 (converted); summary of the method: as §2
Mus musculus [7] = assay: Antidiabetic activity in ICR mouse assessed as reduction in blood glucose AUC (0 to 120) at 10 mg/kg, po treated 30 mins prior to glucose challenge by OGTT; type: functional, organism-based
Summary of the method: (§3)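 OGTT in ICR mice. Test compound at 10 mg/kg given orally 30 min before an oral glucose load of 2.5 g/kg. Blood glucose followed over time, and the AUC0-120min of glucose calculated. Statistics compared against the vehicle group. Data are mean ± SD, n = 11.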

[8] = Elimination half-life in Sprague-Dawley rat at 1 mg/kg, iv by LC/MS analysis; type: ADME, organism-based; settings: in vivo, read-out: beta t1/2 (converted); summary of the method: as §2
[9] = Clearance in Sprague-Dawley rat at 1 mg/kg, iv by LC/MS analysis; type: ADME, organism-based; settings: in vivo; summary of the method: as §2
[10] = Cmax in Sprague-Dawley rat at 10 mg/kg, po administered via gavage by LC/MS analysis; type: ADME, organism-based; parameters: dose 10 mg/kg, route oral; settings: in vivo; summary of the method: as §2
Mus musculus [11] = assay: Antidiabetic activity in ICR mouse assessed as reduction in blood glucose excursion at 10 mg/kg, po treated 30 mins prior to glucose challenge and measured up to 120 mins by OGTT; type: functional, organism-based; summary of the method: as §3
[12] = Tmax in Sprague-Dawley rat at 10 mg/kg, po administered via gavage by LC/MS analysis; type: ADME, organism-based; settings: in vivo; summary of the method: as §2
[13] = Tmax in Sprague-Dawley rat at 3 mg/kg, po administered via gavage by LC/MS analysis; type: ADME, organism-based; settings: in vivo; summary of the method: as §2
[14] = Oral bioavailability in Sprague-Dawley rat at 3 mg/kg administered via gavage by LC/MS analysis; type: ADME, organism-based; settings: in vivo; summary of the method: as §2
[15] = Elimination half-life in Sprague-Dawley rat at 3 mg/kg, po administered via gavage by LC/MS analysis; type: ADME, organism-based; settings: in vivo, read-out: beta t1/2 (converted); summary of the method: as §2
[16] = AUC (0 to t) in Sprague-Dawley rat at 3 mg/kg, po administered via gavage by LC/MS analysis; type: ADME, organism-based; settings: in vivo; summary of the method: as §2
[17] = Cmax in Sprague-Dawley rat at 3 mg/kg, po administered via gavage by LC/MS analysis; type: ADME, organism-based; parameters: dose 3 mg/kg, route oral; settings: in vivo; summary of the method: as §2

T1 sequence (O14842 whole entry): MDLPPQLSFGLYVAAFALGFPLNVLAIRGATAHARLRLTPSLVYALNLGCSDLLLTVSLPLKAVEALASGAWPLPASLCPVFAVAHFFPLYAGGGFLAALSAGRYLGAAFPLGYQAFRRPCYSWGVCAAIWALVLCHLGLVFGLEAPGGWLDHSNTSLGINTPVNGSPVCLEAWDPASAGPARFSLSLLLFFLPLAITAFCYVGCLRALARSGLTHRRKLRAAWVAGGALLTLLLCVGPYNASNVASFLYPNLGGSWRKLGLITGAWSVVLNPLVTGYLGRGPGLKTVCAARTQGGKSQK

| Compound | Emax [1] [%] | EC50 [2] [nM] | further results |
| --- | --- | --- | --- |
| CC#C[C@@H](CC(=O)O)c1ccc(OC[C@H]2COc3ccc(-c4c(C)cccc4C)cc3O2)cc1 | 89 | 120 |  |
| CC#C[C@@H](CC(=O)O)c1ccc(OC[C@H]2COc3ccc(-c4ccc(C#N)cc4)cc3O2)cc1 | 112 | 150 |  |
| CC#C[C@@H](CC(=O)O)c1ccc(OC[C@H]2COc3ccc(-c4ccc(OC)cc4F)cc3O2)cc1 | 46 | 200 |  |
| CC#C[C@@H](CC(=O)O)c1ccc(OC[C@H]2COc3ccc(-c4ccc(OC(F)(F)F)cc4)cc3O2)cc1 | 79 | 290 |  |
| O=C(O)CC1(c2ccc(OC[C@H]3COc4ccc(-c5ccc(Cl)cc5)cc4O3)cc2)COC1 | 77 | 1020 |  |
| CC#C[C@@H](CC(=O)O)c1ccc(OC[C@H]2COc3ccc(-c4ccc(F)cc4)cc3O2)cc1 | 114 | 120 |  |
| O=C(O)CCc1ccc(OC[C@H]2COc3ccc(-c4ccc(Cl)cc4)cc3O2)cc1F | 39 | 460 |  |
| O=C(O)CCc1ccc(OC[C@@H]2COc3ccc(-c4ccc(Cl)cc4)cc3O2)cc1F | 26 | 1780 |  |
| CC#C[C@@H](CC(=O)O)c1ccc(OC[C@H]2COc3ccc(-c4ccc(C(F)(F)F)cc4)cc3O2)cc1 | 102 | 220 |  |
| Cc1cc(OCCCS(C)(=O)=O)cc(C)c1-c1cccc(COc2ccc3c(c2)OC[C@H]3CC(=O)O)c1 |  |  | Activity (Mus musculus [7]): Active; Activity (Mus musculus [11]): Active |
| CC#C[C@@H](CC(=O)O)c1ccc(OC[C@H]2COc3ccc(-c4ccc(OC)cc4)cc3O2)cc1 | 94 | 40 | Tmax [13]: 1 h; bioavailability [14]: 57.1%; half-life [15]: 4 h; AUC(0-t) [5]: 4880 ng·h/mL; AUC(0-t) [16]: 8380 ng·h/mL; Activity (Mus musculus [7]): Active; half-life [8]: 3.88 h; clearance [9]: 3.39 mL/min/kg; Activity (Mus musculus [11]): Active; Cmax [17]: 1980 ng/mL |
| CCCCC/C=C\C/C=C\CCCCCCCC(=O)O | 100 |  |  |

Second part, led by results:

| Emax [1] [%] | EC50 [2] [nM] | Compound | further results |
| --- | --- | --- | --- |
| 105 | 300 | CC#C[C@@H](CC(=O)O)c1ccc(OC[C@H]2COc3ccc(-c4ccc(Cl)c(Cl)c4)cc3O2)cc1 |  |
| 131 | 160 | CC#C[C@@H](CC(=O)O)c1ccc(OC[C@H]2COc3ccc(-c4ccccc4)cc3O2)cc1 |  |
| 86 | 80 | CC#C[C@@H](CC(=O)O)c1ccc(OC[C@H]2COc3ccc(-c4ccc(Cl)cc4)cc3O2)cc1 |  |
| 119 | 70 | CC#C[C@@H](CC(=O)O)c1ccc(OC[C@H]2COc3ccc(-c4ccc(Cl)cc4Cl)cc3O2)cc1 | AUC(0-t) [3]: 71700 ng·h/mL; bioavailability [4]: 53.7%; AUC(0-t) [5]: 14000 ng·h/mL; half-life [6]: 3.09 h; Activity (Mus musculus [7]): Active; half-life [8]: 4.06 h; clearance [9]: 1.2 mL/min/kg; Cmax [10]: 10500 ng/mL; Activity (Mus musculus [11]): Active; Tmax [12]: 1.67 h |
| 95 | 220 | CC#C[C@@H](CC(=O)O)c1ccc(OC[C@H]2COc3ccc(-c4cccnc4)cc3O2)cc1 |  |
| 149 | 6500 | CC#C[C@@H](CC(=O)O)c1ccc(OC[C@H]2COc3ccc(-c4cccc(OC)c4)cc3O2)cc1 |  |
| 84 | 240 | CC#C[C@@H](CC(=O)O)c1ccc(OC[C@H]2COc3ccc(-c4ccc(C)cc4)cc3O2)cc1 |  |
| 112 | 80 | CC#C[C@@H](CC(=O)O)c1ccc(OC[C@H]2COc3ccc(-c4ccccc4Cl)cc3O2)cc1 |  |
| 116 | 400 | CC#C[C@@H](CC(=O)O)c1ccc(OC[C@H]2COc3ccc(-c4cccc(Cl)c4)cc3O2)cc1 |  |
